Laboratory results: ChEMBL document CHEMBL1126694, “Antitumor agents. 141. Synthesis and biological evaluation of novel thiocolchicine analogs: N-acyl-, N-aroyl-, and N-(substituted benzyl)deacetylthiocolchicines as potent cytotoxic and antimitotic compounds” (J Med Chem, 1993)

Legend:
Type in all cases: functional
[1] = system: SNB-19; experiment: In vitro cytotoxicity against SNB-19 cell line.; conditions: Homo sapiens
How it was run: (§1)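 Tested by the NCI in its tumor cell panel. GI50 (M) is reported as the concentration that caused 50% inhibition of tumor cell growth.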

[2] = system: HCT-15; experiment: In vitro cytotoxicity against HCT-15 cell line.; conditions: Homo sapiens; how it was run: as §1
[3] = system: SR; experiment: In vitro cytotoxicity against SR cell line.; conditions: Homo sapiens; how it was run: as §1
[4] = system: A549; experiment: In vitro cytotoxicity against A549/ATCC cell line.; conditions: Homo sapiens; how it was run: as §1
[5] = system: DMS-114; experiment: In vitro cytotoxicity against DMS114 cell line.; conditions: Homo sapiens; how it was run: as §1
[6] = system: SK-MEL-5; experiment: In vitro cytotoxicity against SK-MEL-5 cell line.; conditions: Homo sapiens; how it was run: as §1
[7] = system: OVCAR; experiment: In vitro cytotoxicity against OVCAR cell line.; conditions: Homo sapiens; how it was run: as §1
[8] = target: Tubulin; experiment: In vitro inhibition of tubulin polymerization.
[9] = In vitro cytotoxicity against RXF cell line.; conditions: Homo sapiens; how it was run: as §1

Row | Structure (SMILES) | GI50 [1] | GI50 [2] | GI50 [3] | GI50 [4] | GI50 [5] | GI50 [6] | GI50 [7] | IC50 [8] | GI50 [9]
1 | COc1cc2c(c(OC)c1OC)-c1ccc(SC)c(=O)cc1[C@@H](NC(=O)c1cccc([N+](=O)[O-])c1)CC2 | 0.0269 µM | 0.0269 µM | 0.00851 µM | 0.0331 µM | 0.0166 µM | 0.0182 µM | 0.0191 µM | 3.4 µM | 0.0166 µM
2 | COc1cc2c(c(OC)c1OC)-c1ccc(SC)c(=O)cc1[C@@H](NCc1ccc([N+](=O)[O-])cc1)CC2 | < 0.01 µM | < 0.01 µM | < 0.01 µM | < 0.01 µM | < 0.01 µM | < 0.01 µM | < 0.01 µM | 2.8 µM | < 0.01 µM
3 | COc1cc2c(c(OC)c1OC)-c1ccc(SC)c(=O)cc1[C@@H](NC(=O)c1ccc(C#N)cc1)CC2 | < 0.01 µM | < 0.01 µM | < 0.01 µM | < 0.01 µM | < 0.01 µM | < 0.01 µM | < 0.01 µM | – | –
4 | COc1cc2c(c(OC)c1OC)-c1ccc(SC)c(=O)cc1[C@@H](NCc1cccc(C#N)c1)CC2 | < 0.00759 µM | < 0.00759 µM | < 0.00759 µM | < 0.00759 µM | < 0.00759 µM | < 0.00759 µM | < 0.00759 µM | 2.5 µM | < 0.00759 µM
5 | COc1cc(CN[C@H]2CCc3cc(OC)c(OC)c(OC)c3-c3ccc(SC)c(=O)cc32)cc(OC)c1 | 0.0676 µM | < 0.01 µM | < 0.01 µM | 0.0372 µM | 0.0166 µM | – | – | 3.4 µM | < 0.01 µM
6 | COc1cc2c(c(OC)c1OC)-c1ccc(SC)c(=O)cc1[C@@H](NC(=O)c1ccc(Cl)cc1)CC2 | < 0.01 µM | < 0.01 µM | < 0.01 µM | < 0.01 µM | < 0.01 µM | < 0.01 µM | < 0.01 µM | – | < 0.01 µM
7 | COc1cc2c(c(OC)c1OC)-c1ccc(SC)c(=O)cc1[C@@H](NC(=O)c1ccc([N+](=O)[O-])cc1)CC2 | < 0.01 µM | < 0.01 µM | < 0.01 µM | < 0.01 µM | < 0.01 µM | < 0.01 µM | < 0.01 µM | – | < 0.01 µM
8 | COc1cc2c(c(OC)c1OC)-c1ccc(OC)c(=O)cc1[C@@H](NC(C)=O)CC2 [COLCHICINE] | – | < 0.0631 µM | – | < 0.0631 µM | – | < 0.0631 µM | < 0.0631 µM | – | –
9 | COc1cc2c(c(OC)c1OC)-c1ccc(SC)c(=O)cc1[C@@H](NCc1ccc(C#N)cc1)CC2 | < 0.01 µM | < 0.01 µM | < 0.01 µM | < 0.01 µM | < 0.01 µM | < 0.01 µM | < 0.01 µM | 2.3 µM | < 0.01 µM
10 | COc1ccc(CN[C@H]2CCc3cc(OC)c(OC)c(OC)c3-c3ccc(SC)c(=O)cc32)c(OC)c1OC | – | < 0.01 µM | < 0.01 µM | – | < 0.01 µM | < 0.01 µM | < 0.01 µM | 2.5 µM | –
11 | COc1cc2c(c(OC)c1OC)-c1ccc(SC)c(=O)cc1[C@@H](NCc1ccccc1[N+](=O)[O-])CC2 | < 0.01 µM | < 0.01 µM | – | < 0.01 µM | < 0.01 µM | < 0.01 µM | < 0.01 µM | 3.2 µM | < 0.01 µM
12 | COc1cc(C(=O)N[C@H]2CCc3cc(OC)c(OC)c(OC)c3-c3ccc(SC)c(=O)cc32)cc(OC)c1OC | – | – | < 0.01 µM | 0.017 µM | < 0.01 µM | < 0.01 µM | < 0.01 µM | – | 0.0339 µM
13 | COc1cc2c(c(OC)c1OC)-c1ccc(SC)c(=O)cc1[C@@H](NCc1ccc(F)cc1)CC2 | < 0.00759 µM | < 0.00759 µM | < 0.00759 µM | < 0.00759 µM | – | < 0.00759 µM | < 0.00759 µM | 2.3 µM | < 0.00759 µM
14 | COc1cc2c(c(OC)c1OC)-c1ccc(SC)c(=O)cc1[C@@H](NCc1cccc([N+](=O)[O-])c1)CC2 | < 0.01 µM | < 0.01 µM | > 100 µM | < 0.01 µM | < 0.01 µM | < 0.01 µM | < 0.01 µM | 2.8 µM | < 0.01 µM
15 | COc1cc2c(c(OC)c1OC)-c1ccc(SC)c(=O)cc1[C@@H](NC(=O)c1ccc(F)cc1)CC2 | 0.0288 µM | 0.0427 µM | 0.0166 µM | 0.049 µM | 0.0269 µM | 0.0302 µM | 0.0182 µM | – | –
16 | CCCCCC(=O)N[C@H]1CCc2cc(OC)c(OC)c(OC)c2-c2ccc(SC)c(=O)cc21 | < 0.01 µM | < 0.01 µM | < 0.01 µM | < 0.01 µM | < 0.01 µM | < 0.01 µM | < 0.01 µM | – | < 0.01 µM
17 | CCOC(=O)c1c(OC)cc(C(=O)N[C@H]2CCc3cc(OC)c(OC)c(OC)c3-c3ccc(SC)c(=O)cc32)cc1OC | 0.324 µM | 0.447 µM | – | 0.427 µM | 0.0263 µM | 0.0457 µM | 0.0324 µM | – | 0.234 µM
18 | COc1cc2c(c(OC)c1OC)-c1ccc(SC)c(=O)cc1[C@@H](NC(=O)c1ccc(OC(C)=O)cc1)CC2 | 0.0214 µM | < 0.1 µM | 0.00776 µM | < 0.1 µM | 0.0144 µM | 0.0195 µM | 0.0151 µM | – | 0.0275 µM
